Test results published in ChEMBL document CHEMBL3228031, “Prodrugs of 9-(beta-D-arabinofuranosyl)adenine 2. Synthesis and evaluation of a number of 2',3'- and 3',5'-di-O-acyl derivatives” (J Med Chem, 1979).
≈ marks a conversion by molar mass, not a printed value. Calls of active or inactive are those of the source. The calls are words filed in the database; no cut-off is given here.

What was measured:
[1] = tested on: Human alphaherpesvirus 1; assay: Antiviral activity against Herpes simplex virus 1 assessed as plaque reduction at 1.75 x 10^-5 M by cell-based assay relative to control; format: functional
Procedure, shortened: (§1)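 HSV-1 plaque-reduction assay by the Hsiung–Melnick procedure. Challenge was 125-300 plaque-forming units. An ara-A control was run alongside each sample at the same molar concentration with an identical virus challenge. Data were confirmed by duplicate assay (±10%).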

[2] = molecular target: T1, Adenosine deaminase (Bos taurus, UniProt P56658); assay: Activity of calf mucosal adenosine deaminase assessed as enzyme-mediated drug metabolism by liquid chromatographic analysis; format: ADME; conditions: cattle
T1 sequence (P56658 whole entry): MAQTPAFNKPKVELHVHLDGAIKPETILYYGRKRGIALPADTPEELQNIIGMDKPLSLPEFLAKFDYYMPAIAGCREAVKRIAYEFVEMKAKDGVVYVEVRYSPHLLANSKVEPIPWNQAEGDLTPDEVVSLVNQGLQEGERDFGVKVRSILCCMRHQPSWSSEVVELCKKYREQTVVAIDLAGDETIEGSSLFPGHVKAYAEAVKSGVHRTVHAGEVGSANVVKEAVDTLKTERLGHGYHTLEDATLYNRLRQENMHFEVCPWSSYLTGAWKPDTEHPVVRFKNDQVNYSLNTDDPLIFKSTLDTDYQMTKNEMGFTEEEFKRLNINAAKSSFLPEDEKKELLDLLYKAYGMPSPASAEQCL
Procedure, shortened: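 Drug exposed to the deaminase, with enzyme level also raised 10- and 100-fold. Reaction mixtures analysed by reverse-phase C18 LC (aqueous acetonitrile eluent, 254-nm UV detection) for unchanged substrate.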

[3] = Aqueous solubility of the compound at pH 7; format: physicochemical
[4] = tested on: Human alphaherpesvirus 1; assay: Antiviral activity against Herpes simplex virus 1 assessed as plaque reduction at 1.75 x 10^-5 M by cell-based assay relative to vidarabine; format: functional; procedure, shortened: as §1
[5] = tested on: Human alphaherpesvirus 1; assay: Antiviral activity against Herpes simplex virus 1 assessed as plaque reduction at 0.54 x 10^-5 M by cell-based assay relative to vidarabine; format: functional; procedure, shortened: as §1
[6] = tested on: Human alphaherpesvirus 2; assay: Antiviral activity against Herpes simplex virus 2 Magill infected in guinea pig assessed as prevention of vaginal discharge at 3% compound concentration treated intravaginally bid for 4 days measured on day 16 post-infection; format: functional, organism-based
Procedure, shortened: (§2)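 Animals were infected intravaginally with 1 × 10^2.82 PFU in 0.1 mL. Drug ointments were given intravaginally starting 4 h postinfection, then twice daily for 4 days, filling the vagina. Clinical signs were scored as animals positive/infected. Cure meant no symptoms, or symptoms healed by day 16 postinfection; it was reported as cured/infected.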

[7] = tested on: Human alphaherpesvirus 2; assay: Antiviral activity against Herpes simplex virus 2 Magill infected in guinea pig assessed as prevention of vulvo-vaginal swelling at 3% compound concentration treated intravaginally bid for 4 days measured on day 16 post-infection; format: functional, organism-based; procedure, shortened: as §2
[8] = tested on: Human alphaherpesvirus 1; assay: Antiviral activity against Herpes simplex virus 1 assessed as plaque reduction at 0.18 x 10^-5 M by cell-based assay relative to vidarabine; format: functional; procedure, shortened: as §1
[9] = tested on: Human alphaherpesvirus 2; assay: Antiviral activity against Herpes simplex virus 2 Magill infected in guinea pig assessed as prevention of paralysis at 3% compound concentration treated intravaginally bid for 4 days measured on day 16 post-infection; format: functional, organism-based; procedure, shortened: as §2
[10] = species: Cavia porcellus; assay: Toxicity in albino guinea pig assessed as occurrence of irritation at 3% compound concentration treated intravaginally bid for 4 days; format: organism-based; conditions: in vivo, other, 96 h
[11] = tested on: Human alphaherpesvirus 2; assay: Antiviral activity against Herpes simplex virus 2 Magill infected in guinea pig assessed as cured animal at 3% compound concentration treated intravaginally bid for 4 days measured on day 16 post-infection; format: functional, organism-based; procedure, shortened: as §2
[12] = tested on: Human alphaherpesvirus 2; assay: Antiviral activity against Herpes simplex virus 2 Magill infected in guinea pig assessed as prevention of vesiculation of labia and vulva at 3% compound concentration treated intravaginally bid for 4 days measured on day 16 post-infection; format: functional, organism-based; procedure, shortened: as §2
[13] = tested on: Human alphaherpesvirus 1; assay: Antiviral activity against Herpes simplex virus 1 assessed as plaque reduction at 0.18 x 10^-5 M by cell-based assay relative to control; format: functional; procedure, shortened: as §1
[14] = tested on: Human alphaherpesvirus 2; assay: Antiviral activity against Herpes simplex virus 2 Magill infected in guinea pig assessed as prevention of death at 3% compound concentration treated intravaginally bid for 4 days measured on day 16 post-infection; format: functional, organism-based; procedure, shortened: as §2
[15] = tested on: Human alphaherpesvirus 2; assay: Antiviral activity against Herpes simplex virus 2 Magill infected in guinea pig assessed as prevention of inflammation at 3% compound concentration treated intravaginally bid for 4 days measured on day 16 post-infection; format: functional, organism-based; procedure, shortened: as §2
[16] = tested on: Human alphaherpesvirus 1; assay: Antiviral activity against Herpes simplex virus 1 assessed as plaque reduction at 1.71 x 10^-5 M by cell-based assay relative to vidarabine; format: functional; procedure, shortened: as §1
[17] = tested on: Human alphaherpesvirus 1; assay: Antiviral activity against Herpes simplex virus 1 assessed as plaque reduction at 0.17 x 10^-5 M by cell-based assay relative to control; format: functional; procedure, shortened: as §1
[18] = tested on: Human alphaherpesvirus 1; assay: Antiviral activity against Herpes simplex virus 1 assessed as plaque reduction at 0.17 x 10^-5 M by cell-based assay relative to vidarabine; format: functional; procedure, shortened: as §1
[19] = tested on: Human alphaherpesvirus 1; assay: Antiviral activity against Herpes simplex virus 1 assessed as plaque reduction at 1.76 x 10^-5 M by cell-based assay relative to control; format: functional; procedure, shortened: as §1
[20] = tested on: Human alphaherpesvirus 1; assay: Antiviral activity against Herpes simplex virus 1 assessed as plaque reduction at 1.76 x 10^-5 M by cell-based assay relative to vidarabine; format: functional; procedure, shortened: as §1
[21] = tested on: Human alphaherpesvirus 1; assay: Antiviral activity against Herpes simplex virus 1 assessed as plaque reduction at 1.67 x 10^-5 M by cell-based assay relative to vidarabine; format: functional; procedure, shortened: as §1
[22] = tested on: Human alphaherpesvirus 1; assay: Antiviral activity against Herpes simplex virus 1 assessed as plaque reduction at 1.67 x 10^-5 M by cell-based assay relative to control; format: functional; procedure, shortened: as §1

CC(=O)OC[C@H]1O[C@@H](n2cnc3c(N)ncnc32)[C@@H](O)[C@@H]1OC(C)=O
inhibition at 17.5 µM [1]: 81% | Stability [2]: Stable | solubility ([3]; aqueous, read-out: solubility): 4.7 mg/mL (≈ 13.4 mM) | inhibition at 17.5 µM [4]: 87% | inhibition at 5.4 µM [5]: 79%

CC(C)C(=O)OC[C@H]1O[C@@H](n2cnc3c(N)ncnc32)[C@@H](O)[C@@H]1OC(=O)C(C)C
inhibition at 17.5 µM [1]: 0% | Stability [2]: Stable | solubility ([3]; aqueous, read-out: solubility): 0.02 mg/mL (≈ 0.0491 mM) | inhibition at 17.5 µM [4]: 90%

CC(=O)O[C@H]1[C@H](OC(C)=O)[C@@H](CO)O[C@H]1n1cnc2c(N)ncnc21
Activity [6]: Active | Activity [7]: Active | inhibition at 17.5 µM [1]: 68% | inhibition at 1.8 µM [8]: 40% | Activity [9]: Active | Stability [2]: Stable | solubility ([3]; aqueous, read-out: solubility): 33 mg/mL (≈ 93.9 mM) | Activity [10]: Non-toxic | Activity [11]: Active | Activity [12]: Active | inhibition at 1.8 µM [13]: 0% | inhibition at 17.5 µM [4]: 100% | Activity [14]: Active | Activity [15]: Active

CC(=O)O[C@H]1[C@H](O)[C@@H](CO)O[C@H]1n1cnc2c(N)ncnc21
inhibition at 17.1 µM [16]: 90% | inhibition at 1.7 µM [17]: 0% | inhibition at 1.7 µM [18]: 60% | Stability [2]: Stable | solubility ([3]; buffer): soluble

CCC(=O)O[C@H]1[C@H](O)[C@H](n2cnc3c(N)ncnc32)O[C@@H]1CO
inhibition at 1.8 µM [8]: 36% | inhibition at 17.6 µM [19]: 80% | Stability [2]: Unstable | solubility ([3]; buffer): soluble | inhibition at 17.6 µM [20]: 87% | inhibition at 1.8 µM [13]: 5%

CC(C)(C)C(=O)OC[C@H]1O[C@@H](n2cnc3c(N)ncnc32)[C@@H](O)[C@@H]1OC(=O)C(C)(C)C
Stability [2]: Stable | solubility ([3]; aqueous, read-out: solubility): < 0.01 mg/mL | inhibition at 16.7 µM [21]: 100% | inhibition at 16.7 µM [22]: 0%

CCC(=O)OC[C@H]1O[C@@H](n2cnc3c(N)ncnc32)[C@@H](O)[C@@H]1OC(=O)CC
inhibition at 1.8 µM [8]: 23% | Stability [2]: Stable | solubility ([3]; aqueous, read-out: solubility): 2.3 mg/mL (≈ 6.06 mM) | inhibition at 17.6 µM [20]: 76% | inhibition at 1.8 µM [13]: 0%
